Measured values: PubChem BioAssay
Inconclusive results are not listed.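 The calls were made as follows, unless noted: active = growth inhibition above 25% in both replicates, a cutoff set 3 SD above the mean; inconclusive = above 25% in only one replicate; inactive = the rest.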

Legend:
[1] = S. cerevisiae growth inhibition in permissive medium (OD615), pilot counter-assay for S. cerevisiae lifespan shortening project, permissive growth control (AID 705); details: OD615, 24 h, at 10 µM, stronger effect = higher value
Outline: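 System: S. cerevisiae with engineered DeaD lifespan system / Measured by: absorbance (optical density) at 615 nm / Read-out: reduction in yeast growth (OD615) / Times: 4 h cell pre-growth, 24 h exposure at 30 °C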

[2] = S. cerevisiae growth inhibition in restrictive medium, OD615, pilot screen, restrictive growth control, yeast lifespan reduction project (AID 706;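 active = growth inhibition above a set limit, 3 SD over mean compound inhibition, in both replicates, cut at about 43% in these data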;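 also: modified DeaD lifespan yeast strain shifted to restrictive glucose medium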); details: OD615, 48 h, at 10 µM, stronger effect = higher value
Outline: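 System: Engineered S. cerevisiae DeaD strain | Buffer or medium: Glucose-based CSMM-D restrictive medium | Schedule: 4 h pre-incubation, 48 h exposure at 30 °C | Technique: Optical density at 615 nm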

[3] = doxorubicin toxicity protection in MRP-1 cells – H69AR cells, CellTiter-Glo, duplicate, MRP-1 activator project, pilot screen (AID 807;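 active = viability increase at or above a cutoff of the median across tested compounds plus 3 SD, cut at about 8.5% in these data, passing the limit was not always enough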;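 also: compound pretreatment 18-22 h then 72 h combined with doxorubicin; 0% = doxorubicin alone and 100% = vehicle without doxorubicin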); details: H69AR viability with doxorubicin, CellTiter-Glo luminescence; at 10 µM; stronger effect = higher value
[4] = viability of HCT116 without oncogenic beta-catenin – human colon tumor cells, pilot screen (AID 823;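 active = cell viability at or below a set limit in both duplicate runs, the limit being the all-compound median minus 4 SD, cut at about 23% in these data, passing the limit was not always enough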;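 also: 0% = wells killed by 20 µM Hyamine and 100% = untreated DMSO cell wells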); details: HCT116 beta-catenin knockout viability, CellTiter-Glo, 60 h; at 10 µM; stronger effect = lower value
[5] = viability of PTEN-null HCT116 cells – cell-based, HCT116 clonal line, CellTiter-Glo, pilot screen (AID 824;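 active = viability at or below 27.92% in each of two runs, the all-compound median minus 4 SD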;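 also: 0% = 20 µM Hyamine control and 100% = vehicle cell control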); details: HCT116 PTEN-deleted viability, 60 h, at 10 µM, stronger effect = lower value
[6] = RAM pathway blockade in budding yeast – dse1pr::URA3 reporter, 5-FOA selection, pilot screen (AID 869;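 active = inhibition over a set limit, the all-compound mean plus 3 SD, in both replicate runs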;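 also: 0% = DMSO wells with no growth and 100% = 10 µM 1-NA-PP1 with full growth; RAM network block rescues cells from 5-FOA so hits raise OD615 growth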); details: S. cerevisiae dse1pr::URA3 5-FOA growth, OD615, 2 d, at 10 µM, stronger effect = higher value
[7] = RAM signaling pathway blockade in yeast – S. cerevisiae, Pdr1DBD-CYC8 efflux-inhibited sensitized strain, primary screen (AID 1298;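 active = RAM network inhibition above 8.4% in each of two replicates, 3 SD over the compound average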;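 also: 0% = DMSO untreated cells without growth and 100% = 10 µM 1-NA-PP1 full growth; higher means more yeast growth rescued from 5-FOA killing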); details: S. cerevisiae cbk1-as DSE1-URA3 strain, 5-FOA growth OD615, 2 d; at 50 µM; stronger effect = higher value

CCOC(=O)c1c(C)n(Cc2ccco2)c2ccc(OC)cc12
inactive: growth inhibition [1] 3.7% | growth inhibition [2] 0.26% | viability increase [3] -4.85% | viability [4] 84.4% | viability [5] 85.8% | inhibition [6] 0.59% | RAM network inhibition [7] 3.6%

O=c1c2ccccc2nc(-c2ccco2)n1-c1ccccn1
inactive: growth inhibition [1] -12.2% | growth inhibition [2] -7.09% | viability increase [3] -0.82% | viability [4] 107% | viability [5] 95.2% | inhibition [6] 1.16% | RAM network inhibition [7] 3.37%

COc1ccc(CN2CC3CC(C2)c2cccc(=O)n2C3)cc1OC (configuration not stated)
inactive: growth inhibition [1] -11.4% | growth inhibition [2] -6.36% | viability increase [3] -1.47% | viability [4] 93.2% | viability [5] 93.7% | inhibition [6] 2.04% | RAM network inhibition [7] 1.09%

CN1CCN(c2ncnc3ccc(Br)cc23)CC1
inactive: growth inhibition [1] -1.88% | growth inhibition [2] 5.46% | viability increase [3] -1.88% | viability [4] 94.2% | viability [5] 98.4% | inhibition [6] -0.575% | RAM network inhibition [7] 2.92%

O/N=C1\CCC2CN(C3CCCCC3)CC2C1 (configuration not stated)
inactive: growth inhibition [1] 8.11% | growth inhibition [2] -1.4% | viability increase [3] -1.85% | viability [4] 109% | viability [5] 97.9% | inhibition [6] 0.775% | RAM network inhibition [7] 0.94%

CCOC(=O)c1c(C)n(Cc2ccccc2)c2ccc(OCC(O)Cn3nc(C)nc3C)cc12 (configuration not stated)
inactive: growth inhibition [1] -0.525% | growth inhibition [2] 19.9% | viability increase [3] -0.16% | viability [4] 82.7% | viability [5] 88.3% | inhibition [6] -0.42% | RAM network inhibition [7] 0.63%
